Experimental findings from ChEMBL document CHEMBL1147230, “Novel oxylipin metabolites from the brown alga Eisenia bicyclis” (2003) are described below.

Format in all cases: functional
In experiment [1] the test system is Staphylococcus aureus. As to the kind of experiment: Antibacterial activity against Staphylococcus aureus after 12 hrs relative to vancomycin. An outline of the steps: (§1)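 Paper disk diffusion: 0.1 mg sample loaded per disk, incubated on bouillon culture medium at 37 °C. Inhibition zone diameter measured after 12 h. Activity expressed relative to a vancomycin standard disk (0.1 mg).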

Experiment [2] deals with Bacillus subtilis. The experiment can be described thus: Antibacterial activity against Bacillus subtilis after 12 hrs relative to vancomycin. The method in brief:
as §1

Experiment [3] has as its system Bacillus subtilis. As to the kind of experiment: Antibacterial activity against Bacillus subtilis after 12 hrs. The method in brief: (§2)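 Paper disk diffusion: 0.1 mg sample loaded per disk, incubated in bouillon culture medium at 37 °C for 12 h, then inhibition zone diameter measured. Activity expressed relative to vancomycin standard (0.1 mg per disk).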
Experiment [4] has as its system Staphylococcus aureus. The experiment can be described thus: Antibacterial activity against Staphylococcus aureus after 12 hrs. An outline of the steps:
as §2

Take `CC[C@H]1O[C@@H]2[C@@H](/C=C\C/C=C\CCCCC(=O)O)[C@H]1C[C@H]2Cl`: the Activity is on record as 0.4 in the experiment with Staphylococcus aureus [1] and 0.43 in the experiment with Bacillus subtilis [2].

As for `CC[C@@H]1OC(=O)CCCC/C=C\C/C=C\[C@H]2[C@H]1C[C@@H]1O[C@H]21` [ECKLONIALACTONE A], the Activity in the experiment with Staphylococcus aureus [1] worked out at 0.41; with Bacillus subtilis [2], 0.3.

On to `CC[C@H](Cl)[C@@H]1C[C@@H]2O[C@@H]2[C@H]1/C=C\C/C=C\CCCCC(=O)O` [EGREGIACHLORIDE A], for which the figures for the Activity with Staphylococcus aureus [1] and in the experiment on Bacillus subtilis [2] were 0.47 and 0.35, respectively.

As for `CC[C@@H]1OC(=O)CCCC/C=C\C/C=C\[C@@H]2[C@@H](O)[C@H](Cl)C[C@H]21` [EISENIACHLORIDE A], the Activity in the experiment with Staphylococcus aureus [1] turned out to be 0.38; in the experiment on Bacillus subtilis [2], 0.36.

With `CC[C@@H]1OC(=O)CCCCCCC/C=C\[C@@H]2[C@@H](O)[C@H](Cl)C[C@H]21` [EISENIACHLORIDE B], the Activity with Staphylococcus aureus [1] stood at 0.53; in the experiment on Bacillus subtilis [2], 0.31.

For the molecule `CC[C@@H]1OC(=O)CCC/C=C\C/C=C\C/C=C\[C@@H]2[C@@H](O)[C@H](Cl)C[C@H]21` [EISENIACHLORIDE C], the results for the Activity with Staphylococcus aureus [1] and in the experiment on Bacillus subtilis [2] were 0.34 and 0.29, respectively.

Take `CC[C@@H]1OC(=O)CCCCCCC/C=C\[C@@H]2[C@@H](O)[C@H](I)C[C@H]21` [EISENIAIODIDE B]: the results for the Activity with Staphylococcus aureus [1] and in the experiment on Bacillus subtilis [2] were 0.47 and 0.28, respectively.

Take `CN[C@H](CC(C)C)C(=O)N[C@H]1C(=O)N[C@@H](CC(N)=O)C(=O)N[C@H]2C(=O)N[C@H]3C(=O)N[C@H](C(=O)N[C@H](C(=O)O)c4cc(O)cc(O)c4-c4cc3ccc4O)[C@H](O)c3ccc(c(Cl)c3)Oc3cc2cc(c3O[C@@H]2O[C@H](CO)[C@@H](O)[C@H](O)[C@H]2O[C@H]2C[C@](C)(N)[C@H](O)[C@H](C)O2)Oc2ccc(cc2Cl)[C@H]1O` [VANCOMYCIN]: the “inhibition zone (IZ)” value with Bacillus subtilis [3] came out at 26.8 mm; in the experiment with Staphylococcus aureus [4], 34.6 mm. Also, the Activity with Staphylococcus aureus [1] and in the experiment on Bacillus subtilis [2] was 1 each time.
